APJ antagonist: antagonists of human apelin receptor APJ, primary screen, CHO-K1 cells, beta-arrestin complementation, luminescence; P35414; 0.32% of 330,000 active; inhibition, % at 20 µM; AID 2521, 2010;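 active = inhibition above about 40% at 20 µM, limit read from the data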;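 also: cells challenged with 10 nM apelin-13 agonist together with compound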
Target sequence (P35414 whole entry, looked up): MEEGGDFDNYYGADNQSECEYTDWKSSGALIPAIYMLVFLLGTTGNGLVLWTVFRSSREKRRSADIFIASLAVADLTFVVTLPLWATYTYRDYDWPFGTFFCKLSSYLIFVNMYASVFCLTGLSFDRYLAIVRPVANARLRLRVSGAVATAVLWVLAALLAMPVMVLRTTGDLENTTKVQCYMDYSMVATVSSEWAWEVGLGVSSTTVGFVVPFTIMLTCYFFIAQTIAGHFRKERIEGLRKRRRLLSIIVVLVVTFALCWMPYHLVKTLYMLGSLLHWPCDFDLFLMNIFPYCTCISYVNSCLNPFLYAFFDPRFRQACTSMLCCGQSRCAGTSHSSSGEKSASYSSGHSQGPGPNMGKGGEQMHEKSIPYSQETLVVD
APJ ag: agonists of human apelin receptor APJ, primary screen, CHO-K1 cells, PathHunter beta-arrestin, luminescence. P35414. 0% DMSO wells, 100% apelin. activation, % at 20 µM. 0.11% of 330,000 active. AID 2520, 2010;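 active = activation more than six SD over the plate average, tested at 20 µM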
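Assay system: CHO-K1 APJ beta-arrestin complementation cell line / Compound: single test compound dose, 20 µM final, 1% DMSO / Times: overnight seeding, 90 min compound at 25 °C, 1 h detection / Technique: beta-gal luminescence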
EBI2 antag: EBI2 receptor antagonists, beta-arrestin recruitment, primary screen, cell-based, luminescence, 7a,25-OHC stimulation, uHTS; G-protein coupled receptor 183 (Homo sapiens), P32249; AID 651636, 2012; 0.81% of 360,000 active; 7a,25-OHC stimulated; inhibition, % at 5 µM; in the data active = inhibition above about 38%;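 also: enzyme fragment complementation signal reports receptor beta-arrestin coupling in cells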
CXCR6 inh: CXCR6 receptor inhibitors, primary screen, cell-based, beta-arrestin, luminescence, CHO-K1 PathHunter, 1536-well; C-X-C chemokine receptor type 6 (Homo sapiens), O00574; inhibition, % at 20 µM; 0.36% of 360,000 active; AID 602244, 2012; in the data active = inhibition above about 34%, passing the limit was not always enough;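 also: antagonist mode with CXCL16 agonist at 10 nM final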
Target sequence (O00574 whole entry, looked up): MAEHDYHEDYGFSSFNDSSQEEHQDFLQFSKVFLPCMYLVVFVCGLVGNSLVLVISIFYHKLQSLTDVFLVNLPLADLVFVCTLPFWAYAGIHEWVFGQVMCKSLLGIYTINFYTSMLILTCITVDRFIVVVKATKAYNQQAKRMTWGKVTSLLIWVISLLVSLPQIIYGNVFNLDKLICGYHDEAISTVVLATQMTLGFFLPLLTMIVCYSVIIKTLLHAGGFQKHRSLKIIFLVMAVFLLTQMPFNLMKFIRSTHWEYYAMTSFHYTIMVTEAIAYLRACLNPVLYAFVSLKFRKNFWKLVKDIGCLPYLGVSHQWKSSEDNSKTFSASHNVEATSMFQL
HTR2A ag: mouse Htr2a agonists via beta-arrestin recruitment, primary screen, cell-based, luminescence; 5-hydroxytryptamine receptor 2A (Mus musculus), P35363; CHO-K1 mHTR2A beta-arrestin complementation; percent of 30 µM serotonin response; activation, % at 7.6 µM; 0.66% of 360,000 active; AID 624169, 2012;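 active = activation above a run cutoff, the mean activation of all tested compounds plus 3 SD, cut at about 14% in these data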
CCR6 antag: CCR6 receptor antagonists, primary screen, cell-based, CHO-K1, luminescence, beta-arrestin, uHTS. C-C chemokine receptor type 6 (Homo sapiens), P51684. CHO-K1 CCR6 PathHunter beta-arrestin, CCL20-stimulated. inhibition, % at 20 µM. 0.49% of 340,000 active;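 active = compounds whose inhibition of the agonist-driven luminescence signal at 20 µM reaches about 50%, limit read from the data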;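 also: cells stimulated with CCL20 at 14 nM final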
A number is an active result; 0 = inactive; - = no result given. Sampled rows, rich in hits. Any-hit rate of the full collection: about 2.1%.

SMILES | APJ antagonist | APJ ag | EBI2 antag | CXCR6 inh | HTR2A ag | CCR6 antag
CC1CN(CC(=O)NCc2ccc(F)cc2)CC(C)O1 (stereo not given) | 0 | 0 | 0 | 0 | 0 | 0
COc1cccc(CNc2cc(CSc3ccc(Cl)cc3)nc(C)n2)c1 | 0 | 0 | 49 | 0 | 0 | 0
O=C(c1ccccc1Cl)N1CCN(c2ccccn2)CC1 | 0 | 0 | 0 | 0 | 0 | 0
CCOc1ccc(/C=C2/SC(=O)NC2=S)cc1 | 0 | 0 | 0 | 0 | 0 | 0
N#CC(=C1C=C(Br)C(=NO)C=C1Cl)c1cccc2ccccc12 | - | - | 0 | 39.9 | 0 | -
O=C(c1ccc(NC2=NC3CS(=O)(=O)CC3S2)cc1)N1CCN(c2ccc(F)cc2)CC1 (stereo not given) | 0 | 0 | 0 | 0 | 0 | 0
CC(C)(C)c1ccc(-c2nc3cc(N)ccc3o2)cc1 | 0 | 0 | 0 | 0 | 0 | 0
COc1cc(/C=C2\SC(c3ccccc3)=NC2=O)cc(Cl)c1O | - | - | 0 | 0 | 0 | 73.8
Cc1ccc(C(c2cc(Cl)c3cccnc3c2O)N2CCN(C)CC2)cc1 (stereo not given) | 0 | 0 | 0 | 0 | 0 | 56.9
O=C(COC(=O)/C=C/c1cccs1)NC(=O)Cc1ccccc1 | 0 | 0 | 0 | 0 | 0 | 0
O=S(=O)(NCCc1ccc(F)cc1)c1cc(C(F)(F)F)ccc1Br | - | - | 0 | 0 | 0 | 0
CCOC(=O)c1ccc(N2C(=O)C=CC2=O)cc1 | 0 | 0 | 0 | 101 | 0 | 113
CCCNC(=O)c1ccccc1C(=O)NC1(C(=O)NCCC)CCCC1 | 0 | 0 | 0 | 0 | 0 | 0
O=c1cc(CN2CCN(Cc3ccccc3)CC2)c2cc(Cl)ccc2o1 | - | - | 0 | 0 | 0 | 0
CN1CCN(NC(=O)/C=C/c2ccc(C(C)(C)C)cc2)CC1 | 0 | 0 | 0 | 0 | 0 | 0
COc1cc(-n2nc(C)c3c2OC(N)=C(C#N)C3c2ccccc2)c(Cl)c(Br)c1O (stereo not given) | 0 | 0 | 0 | 0 | 0 | 70
CC1CC(C)CN(C(=O)COC(=O)Cc2ccc(Cl)cc2)C1 (stereo not given) | 0 | 0 | 0 | 0 | 0 | 0
COc1ccc(Nc2nnc(-c3ccc(N4CCOCC4)c([N+](=O)[O-])c3)c3ccccc23)cc1 | - | - | 0 | 0 | 30.9 | 0
Oc1ccc(Cl)cc1CNc1ccc(Br)cn1 | 0 | 0 | 41.3 | 0 | 0 | 0
Oc1ccccc1/C=N/Nc1nn[nH]n1 | 0 | 0 | 0 | 0 | 0 | 0
COc1cc(/C=C2/C(=O)ON=C2C)cc(Cl)c1O | 0 | 0 | 0 | 0 | 0 | 58.9
O=[N+]([O-])c1cccc(C=NNc2ccc3ccccc3n2)c1O | - | - | 0 | 37 | 0 | 60
CCCn1nnc(NC(=S)NC(=O)c2ccc(-c3ccc(Br)cc3)o2)n1 | 0 | 0 | 0 | 0 | 0 | 58.7
O=S(=O)(Nc1cccc(S(=O)(=O)N2CCCC2)c1)c1cccs1 | 0 | 0 | 0 | 0 | 0 | 0
Nc1c(N)c2ccccc2oc1=O | 0 | 0 | 0 | 0 | 0 | 0
SMILES | APJ antagonist | APJ ag | EBI2 antag | CXCR6 inh | HTR2A ag | CCR6 antag
CC1=CC(=O)c2ccccc2C1=O | 0 | 0 | 0 | 0 | 0 | 0
NS(=O)(=O)c1ccc(NC(=O)COC(=O)COc2ccc3ccccc3c2)cc1 | 0 | 0 | 0 | 0 | 17 | 0
CCNS(=O)(=O)c1ccc2c(c1)n(C)c(=O)n2C | 0 | 0 | 0 | 0 | 0 | 0
CCc1nnc(NC(=O)C2CCN(S(=O)(=O)c3ccc(C)cc3)CC2)s1 | 0 | 0 | 0 | 0 | 0 | 0
Cc1cc(/C=N/n2c(COc3ccccc3)nc3ccccc3c2=O)c(O)c([N+](=O)[O-])c1 | 0 | 0 | 45 | 0 | 0 | 0
Cc1cccc(N(CC(=O)NC2CCCC2)C(=O)c2c(C)noc2C)c1 | 0 | 0 | 0 | 0 | 0 | 0
CN1/C(=C/C(=O)c2cccs2)Sc2ccccc21 | 0 | 0 | 0 | 0 | 0 | -
COc1ccc(C2CCCN2C(=O)Nc2ccc(C)c(C)c2)cc1OC (stereo not given) | 0 | 0 | 51 | 0 | 0 | 0
CC(C)CNC(=O)c1c(N)n(/N=C/c2ccccn2)c2nc3ccccc3nc12 | 0 | 0 | 0 | 0 | 0 | 0
CCc1ccc2nc(SCC(=O)N3CC(=O)Nc4ccccc43)c(C#N)cc2c1 | 0 | 0 | 48.5 | 0 | 0 | 0
CC(=O)c1nn(-c2ccccc2)cc1C(=O)c1ccc(C)cc1 | 0 | 0 | 56 | 0 | 0 | 0
Cc1cccc2c(N=Nc3ccc(S(=O)(=O)Nc4cccc(Cl)c4)cc3[N+](=O)[O-])c(O)[nH]c12 | 0 | 0 | 0 | 0 | 0 | 58.1
CN1OC[C@@H]2CN(S(=O)(=O)c3cccc(C(F)(F)F)c3)[C@H](c3ccc(N4CCCCC4)cc3)C[C@@H]21 | - | - | 0 | 0 | 0 | -
Cc1ccc(N=C2C(=O)Nc3ccc(C)c(Br)c32)cc1 | 0 | 0 | 0 | 0 | 0 | 99.2
S=c1[nH]nc(Cc2cccs2)n1-c1cccc2ccccc12 | 0 | 0 | 0 | 0 | 0 | 0
COc1ccc(NC(=S)NC(NC(=O)c2ccccc2Cl)C(Cl)(Cl)Cl)c([N+](=O)[O-])c1 (stereo not given) | 0 | 0 | 0 | 0 | 0 | 56.1
CNc1nnc(-c2cccc(N(C)C)c2)s1 | 0 | 0 | 0 | 0 | 0 | 0
O=C1CSC(=S)N1/N=C/C=C/c1ccccc1 | 0 | 0 | 0 | 45.7 | 0 | 0
CC1(c2ccccc2)CC(C)(C)N2C(=O)C3(C(C#N)=C(N)Oc4cc(O)ccc43)c3cccc1c32 (stereo not given) | 0 | 0 | 0 | 0 | 34.0 | 0
CC(CCC(C)C(C)(C)C)[C@@H]1CC[C@H]2C3C[C@H](OS(O)(=S)=S)[C@H]4C[C@H](OS(O)(=S)=S)[C@@H](OS(O)(=S)=S)C[C@]4(C)[C@H]3CC[C@]12C (stereo not given in full) (tested in a mixture with another compound) | 0 | 0 | 0 | 0 | 0 | 57.3
CCCN(CCC)CCN1C(=O)C2C(C(=O)Nc3cccc(SC)c3)C3C=CC2(O3)C1C(=O)NC1CCCCC1 (stereo not given) | 0 | 0 | 0 | 0 | 0 | 0
CCOC(=O)c1cc(-c2cccc([N+](=O)[O-])c2)nc2[nH]c(=O)[nH]c(=O)c12 | 0 | 0 | 0 | 0 | 0 | 0
CCOc1cc(C2C(C(=O)OCC(C)C)=C(C)N=C3SCCC(=O)N32)ccc1OC(C)=O (stereo not given) | 0 | 0 | 0 | 0 | 0 | 0
Cc1[nH]c2ccccc2c1C(C#N)(C#N)C1C(=O)c2ccccc2C1=O | 0 | 0 | 0 | 43 | 0 | 0
O=S(=O)(NC1CC(NS(=O)(=O)OCC(Cl)(Cl)Cl)C2CCCCC12)OCC(Cl)(Cl)Cl (stereo not given) | 0 | 0 | 0 | 0 | 15 | 0
CCCN1C(=O)c2cc(C(=O)Nc3ccccc3C)ccc2C1Nc1ccccc1C (stereo not given) | 0 | 0 | 0 | 0 | 0 | 0
COC1=CC(=O)C=C(OC)C1=O | - | - | 0 | 81.3 | 0 | 85.7
Oc1c(Cl)cc(Cl)cc1/C=N/Nc1ncc(Br)cn1 | 0 | 0 | 76 | 62 | 0 | 74
